The values below come from ChEMBL document CHEMBL1127593, “14-epi stereoisomers of 25-hydroxy- and 1 alpha,25-dihydroxyvitamin D3: synthesis, isomerization to previtamins, and biological studies” (J Med Chem, 1994).

A short description of data set [1]: Compound was tested for rate constant for the forward reaction of isomerization of previtamin D to vitamin D. It is filed as ADME. In short, it runs like this:
(§1)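 Vitamin/previtamin ratio read by 1H-NMR integration. Kinetics run in triplicate over 59.8–89.7 °C with Arrhenius treatment; 1α-hydroxy analogue run once at 80 °C. Equilibrium constant at 80 °C taken after prolonged heating from either isomer.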

The nature of data set [2]: Compound was tested for rate constant for the transformation of vitamin to previtamin. Type of data set: ADME. In outline: as §1
A short description of data set [3]: Compound was tested for the backward reaction of conversion of vitamin D to previtamin D. Type of data set: ADME. In outline:
as §1

Data set [4] can be described thus: Keq (k1/1-k) for the transformation of vitamin D to previtamin D. It is filed as ADME. In outline:
as §1

Data set [5] relates to vitamin D receptor (Gallus gallus). Kind of data set: Compound was evaluated for chick vitamin D receptor relative competitive induces (relative to alpha, 25-(OH2)-D3).
Data set [6] in a line: Compound was tested for the backward reaction of conversion of vitamin D to previtaminD. It is filed as ADME. In outline: as §1

For `C=C1CC[C@H](O)C/C1=C/C=C1\CCC[C@@]2(C)[C@@H]1CC[C@@H]2[C@H](C)CCCC(C)(C)O`, the k1 in data set [1] was found to be 4.92e-05 s⁻¹. The “Log A” value in data set [2] is 8.5 s-1. The k-1 in data set [3] turned out to be 0.000845 s⁻¹. Also, the Keq in data set [4] was 0.058.
As to `CC1=C(/C=C\C2=CCC[C@@]3(C)[C@@H]2CC[C@@H]3[C@H](C)CCCC(C)(C)O)CC(O)CC1` (some centres undefined), the RCI in data set [5] was determined as 0.011.
`CC1=C(/C=C\C2=CCC[C@@]3(C)[C@@H]2CC[C@@H]3[C@H](C)CCCC(C)(C)O)C[C@@H](O)C[C@@H]1O` gave an RCI in data set [5] of 1.6.
In data set [6], `C=C1CC[C@H](O)C/C1=C/C=C1\CCC[C@]2(C)[C@@H]([C@H](C)CCCC(C)(C)O)CC[C@@H]12` [CALCIFEDIOL ANHYDROUS] gave a k-1 of 0.000135 s⁻¹. Further, in data set [1], the k1 came out at 0.000502 s⁻¹. This compound showed a Keq in data set [4] of 3.8.
In the case of `C=C1/C(=C\C=C2/CCC[C@]3(C)[C@@H]([C@H](C)CCCC(C)(C)O)CC[C@@H]23)C[C@@H](O)C[C@@H]1O` [CALCITRIOL], in data set [6], the k-1 came to 7.6e-05 s⁻¹. In data set [1], this compound had a k1 of 0.000563 s⁻¹. Besides, in data set [2], the “Log A” value amounted to 9.9 s-1. In addition, the Keq in data set [4] came out at 7.3.
With `C=C1CC[C@H](O)C/C1=C/C=C1\CCC[C@]2(C)[C@@H]([C@H](C)CCCC(C)C)CC[C@@H]12` [CHOLECALCIFEROL], in data set [2], the “Log A” value is listed as 10.7 s-1.
